# Screens as filed in PubChem.
# CAL PDZ FP-1: untagged CAL PDZ binding inhibitors, primary screen, biochemical, fluorescence polarization, HTS; Golgi-associated PDZ and coiled-coil motif-containing protein (Homo sapiens), Q9HD26; purified CAL PDZ, TMR-peptide fluorescence polarization, 1 h; inhibition, % at 24.9 µM; actives 0.92% (n = 300,000); AID 602252, 2012;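 active means mean inhibition of at least 30% with at least half of replicates also reaching 30%; inconclusive means no clear call, values can overlap the other calls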
# RAD54 inh: inhibitors of human RAD54 branch migration, primary screen, biochemical, fluorescence, single point; AID 602329, 2012; DNA repair and recombination protein RAD54-like (Homo sapiens), Q92698; RAD54 Holliday junction branch migration, FAM/BHQ fluorescence; actives 0.14% (n = 360,000); inhibition, % at 10.4 µM;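 active means mean normalized replicate activity at least 40 and at least half of replicates scoring 40 or more; inconclusive means only one of the two criteria met; inactive means mean below 40 and under half of replicates reaching 40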;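 further: inhibitors cause a drop in the FAM fluorescence signal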
# ERp5 block: inhibitors of ERp5-driven insulin aggregation, primary screen, biochemical, turbidity, absorbance 650 nm, single point | 90 min | inhibition, % at 9.99 µM | actives 0.05% (n = 350,000);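 active means mean replicate inhibition above about 25%, with every replicate also reaching it, limit read from the data, passing the limit was not always enough; inconclusive means only one of those two criteria met; inactive means neither criterion met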
# Target sequence (Q15084 whole entry, looked up): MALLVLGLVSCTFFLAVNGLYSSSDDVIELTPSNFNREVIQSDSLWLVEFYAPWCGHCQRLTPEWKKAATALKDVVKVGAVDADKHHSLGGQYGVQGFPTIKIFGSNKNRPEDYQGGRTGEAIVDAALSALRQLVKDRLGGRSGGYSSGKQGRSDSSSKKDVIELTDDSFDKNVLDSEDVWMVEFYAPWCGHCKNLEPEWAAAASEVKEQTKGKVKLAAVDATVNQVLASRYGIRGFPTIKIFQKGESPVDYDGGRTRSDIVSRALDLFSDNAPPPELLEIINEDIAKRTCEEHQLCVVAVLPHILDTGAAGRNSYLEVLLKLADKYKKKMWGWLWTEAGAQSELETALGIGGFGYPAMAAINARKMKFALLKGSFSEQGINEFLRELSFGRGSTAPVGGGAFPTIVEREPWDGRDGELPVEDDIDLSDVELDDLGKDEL
# CAL PDZ FP-2: CAL PDZ peptide-binding inhibitors, primary screen, biochemical, fluorescence polarization, Cer-tagged CAL PDZ, HTS; purified CAL PDZ, TMR-peptide fluorescence polarization, 1 h; actives 0.02% (n = 330,000); Golgi-associated PDZ and coiled-coil motif-containing protein (Homo sapiens), Q9HD26; inhibition, % at 20 µM;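 active means highest replicate inhibition of at least 40%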
#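 material = purified tagged CAL PDZ domain construct (CerCALP) | compound dosing = 20 µM, one dose | times = 1 h at RT | measured by = fluorescence polarization from S- and P-plane intensities, G-factor corrected | read-out = inhibition from polarization loss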
# RAD52 inh: RAD52 DNA annealing inhibitors, primary screen, biochemical, FRET, single point, set 2; actives 0.46% (n = 360,000); inhibition, % at 18.7 µM; AID 651710, 2012; recombinant RAD52 DNA annealing, FRET fluorescence;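 active means every replicate showing at least 50% inhibition; inconclusive means mean inhibition at least 50% but not in every replicate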
# PDI turbidity: inhibitors of human PDI, primary screen, biochemical, turbidity, single point, plate reader; Protein disulfide-isomerase (Homo sapiens), P07237; PDI insulin aggregation turbidity, A650, 90 min; inhibition, % at 10 µM; actives 0.052% (n = 350,000); AID 588391, 2011;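 active means mean inhibition across replicates of 30% or more, whatever share of single replicates reach that level; inconclusive means mean inhibition below 30% while every single replicate reaches 30%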
# Numbers stand for hits; n = inactive; u = inconclusive; x = not tested or not shown; ! = not active in a repeat. Sampled rows, rich in hits. Any-hit rate of the full collection: about 1%.
SMILES,CAL PDZ FP-1,RAD54 inh,ERp5 block,CAL PDZ FP-2,RAD52 inh,PDI turbidity
Cc1ccc(Sc2cc(C(=O)NCCN(C)C)c3ccccc3n2)cc1,n,n,n,n,n,n
CCCC#Cc1ccc([C@H]2[C@@H](CO)N(C(C)=O)[C@H]2CN(C)C(=O)C2CC2)cc1,x,x,n,x,x,x
C=CCOC(=O)C1=C(C)NC(C)=C(C(=O)OCC=C)C1c1ccc(C)o1,n,n,n,n,n,n
c1cncc(-c2nc(N3CCOCC3)c3c4c(sc3n2)CCC4)c1,n,n,n,n,n,n
O=S(=O)(c1ccc(-c2ccccc2)cc1)N1C[C@@H]2N[C@H](C1)C2c1ccc(-c2cncnc2)cc1 (some centres undefined),x,x,n,x,n,x
CO[C@@H]1CN(C)C(=O)c2ccc(NC(=O)c3ccc(F)cc3)cc2OC[C@@H](C)N(C(C)=O)C[C@@H]1C,x,n,n,x,x,x
CCNC(=O)[C@@H]1[C@@H](CO)[C@@H]2Cn3c(ccc(-c4ccccc4F)c3=O)[C@H]1N2C(=O)CC,x,n,n,x,101,x
CCNC(=S)NNC(=O)CC(C)C,36.1,x,n,n,n,n
C[C@@H]1CN([C@@H](C)CO)C(=O)c2cccc(NC(=O)C3CCOCC3)c2O[C@H]1CN(C)S(=O)(=O)c1cccs1,x,n,n,x,n,x
O=C(COC(=O)c1ccc(Br)o1)NCc1ccc(Cl)cc1,31,n,n,n,n,n
CCNC(=O)C[C@H]1CC[C@H]2[C@H](COc3ccc(NC(=O)Cc4cccs4)cc3C(=O)N2C)O1,x,n,n,x,n,x
CN(C)CCCNC(=O)C[C@@H]1CC[C@@H]2[C@H](COC[C@@H](O)CN2CC2CCCCC2)O1,x,x,n,x,n,x
Cc1ccc(C(=O)Nc2cccc([N+](=O)[O-])c2)cc1S(=O)(=O)Nc1cccc(C(=O)O)c1,n,x,n,n,n,n
CN(C(=O)CCl)C1CCCc2ccccc21 (centres undefined),x,x,n,n,n,n
C[C@@H]1O[C@@H](Oc2c(-c3ccc(O)c(O)c3)oc3cc(O)cc(O)c3c2=O)[C@H](O)[C@H](O)[C@H]1O,n,n,n,n,n,73
COc1cc(N/C(N)=N/c2nc(C)cc(C)n2)cc(OC)c1,n,n,n,x,81.3,n
Cc1cccc2[nH]c(CN(C)C(=O)C3CCC(=O)N(C4CC4)C3)nc12 (centres undefined),43,n,n,n,n,n
COc1ccc(C2c3ccc4ccccc4c3Oc3ncn(Cc4ccco4)c(=N)c32)cc1OC (centres undefined),n,n,x,n,x,n
O=C(COc1ccccc1[N+](=O)[O-])c1ccccc1,n,x,n,n,n,n
O=S(=O)(Nc1ccc(C(O)(C(F)(F)F)C(F)(F)F)cc1)c1ccc(Cl)c2nonc12,x,n,x,x,x,34
CCC(=O)Nc1ccc2c(c1)OC[C@@H](C)N(Cc1ccccc1OC)C[C@@H](C)[C@@H](OC)CN(C)C2=O,x,n,n,x,n,x
CC1CCN(C(=O)COc2ncnc3ccccc23)CC1,49,x,n,n,n,n
CCOc1ccc(CC(=O)NCC(=O)NCc2cc(=O)n(C)c(=O)n2C)cc1,n,n,n,n,n,n
COc1ccc(OCCSc2nnc(C(C)NC(=O)c3ccccc3F)n2C)cc1 (centres undefined),107,x,n,n,n,n
CC(C)C(=O)Nc1ccc2c(c1)C(=O)N(C)[C@@H]1CC[C@H](CC(=O)NCc3ccccc3F)O[C@H]1CO2,x,n,x,x,x,x
SMILES,CAL PDZ FP-1,RAD54 inh,ERp5 block,CAL PDZ FP-2,RAD52 inh,PDI turbidity
O=C(CSCc1ccc(Cl)cc1)NN=C1CCCC1,72,x,u,n,n,n
COCC(=O)Nc1ccc2c(c1)C(=O)N(C)C[C@@H](OC)[C@H](C)CN(Cc1ccccn1)[C@H](C)CO2,x,n,n,x,n,x
C[C@@H]1CN([C@H](C)CO)C(=O)c2cc(NC(=O)NC3CCCCC3)ccc2O[C@@H]1CN(C)Cc1ccc(Oc2ccccc2)cc1,x,n,n,x,n,x
C[C@@H]1CN([C@H](C)CO)C(=O)c2cc(C#CC(C)(C)O)cnc2O[C@@H]1CN(C)Cc1cncnc1,x,n,n,x,n,x
CN(C)CCNc1nc(S(=O)(=O)c2ccccc2)c(Cl)s1,83,x,n,n,n,n
C[C@@H]1CN([C@H](C)CO)S(=O)(=O)c2ccc(C#Cc3cccc(F)c3)cc2O[C@@H]1CN(C)CC1CC1,x,n,n,x,59,x
COC(=O)c1cc(S(=O)(=O)Nc2ccsc2C(=O)OC)oc1C,33,n,n,n,n,n
O=C(Cn1ncc(N2CCOCC2)c(Cl)c1=O)c1ccc(Cl)cc1,34.2,x,n,n,n,n
CC(C)(C)NC(=O)/C(=C\c1ccccc1F)NC(=O)c1ccc([N+](=O)[O-])cc1,70,x,n,n,n,n
COc1ccc(-n2nc(C(=O)NCC(=O)N3CCN(c4ccccn4)CC3)c3ccccc3c2=O)c(OC)c1,43,n,n,n,n,n
O=C(CSc1nc2ccc(N3CCOCC3)cc2c(=O)n1CCc1ccccc1)NCC1CCCO1 (centres undefined),68.0,x,n,n,n,n
C[C@H]1CN([C@@H](C)CO)C(=O)Cc2cc(NC(=O)CCN3CCOCC3)ccc2O[C@@H]1CN(C)C(=O)Nc1ccc(F)cc1,x,n,n,x,n,x
CN(C)CCCCOc1ccc(Br)cc1Cl,83,x,n,n,n,n
CCN1C(=O)c2ccc(C(=O)Nc3ncc(C)s3)cc2C1=O,46.5,n,n,n,n,n
CCCNC(=O)[C@H]1[C@H](CO)[C@H]2Cn3c(ccc(C4=CCCC4)c3=O)[C@@H]1N2C(=O)C1CC1,x,n,n,x,n,x
COc1cccc(S(=O)(=O)N2C[C@@H]3N[C@H](C2)C3c2ccc(-c3ccccc3OC)cc2)c1 (some centres undefined),x,x,n,x,56!,x
COc1ccccc1-c1ccc(C2[C@@H]3CN(S(=O)(=O)c4ccccc4C)C[C@H]2N3)cc1 (some centres undefined),x,x,n,x,51,x
O=S(=O)(c1cc(C(F)(F)F)ccc1Cl)N1CCN(c2ncnc3ccccc23)CC1,62,x,n,n,n,n
C=CCn1c(O)c(N=NC(=O)CNC(=O)/C=C/c2ccc(OC)cc2)c2ccccc21,59,n,n,n,n,n
CCC(=O)Nc1ccc2c(c1)C(=O)N(C)[C@H]1CC[C@@H](CC(=O)NCC3CCCCC3)O[C@H]1CO2,x,n,n,x,n,x
CC(C)NC(=O)N[C@@H]1C=C[C@H](CC(=O)O)O[C@@H]1CO,x,n,n,x,n,x
O=C(CCCCn1c(=O)[nH]c2ccccc2c1=O)NCCc1c[nH]c2ccccc12,x,n,n,n,n,n
